Assay [1] relates to Mus musculus. In words: Percent blood glucose level in mice 4 hours after peroral administration of compound (100 mg/kg). Format: functional. The essentials: (§1)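 Viable yellow obese diabetic mice, six per group, gavaged with 100 mg/kg in saline-2% Emulphor; six vehicle-gavaged controls. Tail blood taken before dosing and at 2 and 4 h. Glucose measured by glucose oxidase method on an autoanalyzer. Values expressed as percent of zero time, mean ±SE of six mice. Significance versus controls by Student's t test, p < 0.05.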

The subject of assay [2] is Mus musculus. In words: Percent blood glucose level in mice 2 hours after peroral administration of compound (100 mg/kg). Format: functional. The essentials:
as §1

Regarding `Cc1cc[n+](CC(=O)c2ccccc2)cc1.[Br-]`, the values for the Blood glucose in assay [1] and in assay [2] were 103% and 105%, respectively.
Taken in the same sequence, the figures for `Cn1cc[n+](CC(=O)c2ccc(C#N)cc2)c1.[Br-]` were 106% and 105%.
In the same order, the values of `Cn1cc[n+](CC(=O)c2cccc(C(F)(F)F)c2)c1.[I-]` are 97% and 95%.
In the same order, the values of `Cc1ccc(C(=O)Cn2ccc[n+]2C)cc1.[Br-]` are 82% and 83%.
With `Cn1cc[n+](C(C)(C)C(=O)c2ccccc2)c1.[Br-]`, the Blood glucose was found to be 113% in assay [1] and 104% in assay [2].
In the same order, the values of `Cc1n(C)cc[n+]1CC(=O)c1ccccc1.[Cl-]` are 81% and 90%.
In the same order, the values of `COc1ccc(C(=O)C[n+]2ccn(C)c2)cc1.[Br-]` are 77% and 70%.
`Cn1cc[n+](CC(=O)c2ccco2)c1.[Br-]`: the Blood glucose was found to be 92% in assay [1] and 72% in assay [2].
Take `COc1cccc(C(=O)Cn2ccn(C)c2=O)c1`: the Blood glucose in assay [1] came to 103%; in assay [2] it was 101%.
In the same order, the values of `COc1ccc(C(=O)C[n+]2ccn(C)c2)cc1OC.[Br-]` are 81% and 86%.
In the same order, the values of `CC(=O)C[n+]1ccn(-c2ccccc2)c1.[Cl-]` are 109% and 105%.
In the same order, the values of `COc1cccc(C(=O)C[n+]2ccsc2)c1.[Br-]` are 123% and 105%.
As for `CCCn1cc[n+](CC(=O)c2ccccc2)c1.[Cl-]`, the Blood glucose in assay [1] and in assay [2] was 79% throughout.
Turning to `Cn1cc[n+](CC(=O)c2ccccc2F)c1.[Br-]`, the Blood glucose was found to be 99% in assay [1] and 91% in assay [2].
Regarding `Cc1ccc(C(=O)C[n+]2cn(C)c(-c3ccccc3)c2-c2ccccc2)cc1.[Br-]`, the Blood glucose in assay [1] was 105%; in assay [2], 102%.
In the case of `Cn1cc[n+](CC(=O)c2ccc(C(N)=O)cc2)c1.[Br-]`, the Blood glucose in assay [1] worked out at 95%; in assay [2] it was 100%.
Consider `Cc1ccc(C(=O)C[n+]2ccncc2)cc1.[Br-]`, for which the results for the Blood glucose in assay [1] and in assay [2] were 112% and 122%, respectively.
Taken in the same sequence, the figures for `Cc1ccc(C(=O)C[n+]2cc3ccccc3cn2)cc1.[Br-]` were 108% and 115%.
`CCOc1cccc(C(=O)C[n+]2ccn(C)c2)c1.[Br-]`: the Blood glucose in assay [1] worked out at 64%; in assay [2] it was 63%.
In the same order, the values of `COc1cccc(C(=O)C[n+]2ccn(C(C)C)c2)c1.[Br-]` are 83% and 79%.
In the same order, the values of `C[n+]1ccn(CC(=O)c2ccccc2)c1.[Br-]` are 71% and 74%.
Taken in the same sequence, the figures for `COc1cccc(C(=O)C[N+]2=CN(C)CC2)c1.[Br-]` were 97% and 81%.
As to `Cn1cc[n+](C(C(=O)c2ccccc2)c2ccccc2)c1.[Cl-]` (stereo not drawn), the Blood glucose in assay [1] turned out to be 83%; in assay [2] it was 94%.
Taken in the same sequence, the figures for `Br.O=C(Cn1ccnc1)c1ccccc1` were 90% and 103%.
In the same order, the values of `Cc1ccc(C(=O)C[n+]2ccn(C)c2)cc1.[Br-]` are 53% and 57%.
`COc1cc(OC)cc(C(=O)C[n+]2ccoc2)c1.[Br-]`: the Blood glucose in assay [1] is reported as 97%; in assay [2] it was 95%.
Taken in the same sequence, the figures for `Cc1ccccc1C(=O)C[n+]1ccn(C)c1.[Br-]` were 87% and 80%.
Take `Cn1cc[n+](CC(=O)c2cccc3ccccc23)c1.[Br-]`: the Blood glucose worked out at 110% in assay [1] and 90% in assay [2].
In the case of `CC(=O)Nc1cccc(C(=O)C[n+]2ccn(C)c2)c1.[Br-]`, the Blood glucose worked out at 109% in assay [1] and 100% in assay [2].
In the same order, the values of `Cc1ccc(C(=O)C[n+]2ccn(C)c2)c(C)c1.[Br-]` are 79% and 62%.
For `Cn1cc[n+](CC(=O)c2ccc3ccccc3c2)c1.[Br-]`, the Blood glucose in assay [1] was 99%; in assay [2], 89%.
Taken in the same sequence, the figures for `Cn1cc[n+](CC(=O)c2ccc(-c3ccccc3)cc2)c1.[Br-]` were 103% and 103%.
With `Cc1cc(C)c(C(=O)C[n+]2ccn(C)c2)c(C)c1.[Br-]`, the Blood glucose is reported as 97% in assay [1] and 94% in assay [2].
With `COc1cccc(C(O)C[n+]2ccn(C)c2)c1.[I-]` (stereo not drawn), the results for the Blood glucose in assay [1] and in assay [2] were 103% and 106%, respectively.
In the same order, the values of `CO/N=C(/C[n+]1ccn(C)c1)c1ccc(C)cc1.[I-]` are 81% and 86%.
In the same order, the values of `COC(=O)Cn1cc[n+](CC(=O)c2ccccc2)c1.[Br-]` are 84% and 89%.
Taken in the same sequence, the figures for `Cn1cc[n+](CC(=O)c2cccc(Cl)c2)c1.[Br-]` were 112% and 107%.
As to `Cn1cc[n+](CC(=O)c2ccc(Cl)cc2)c1.[Br-]`, the Blood glucose in assay [1] turned out to be 93%; in assay [2] it was 94%.
For `COc1cccc(C(=O)C[n+]2ccn(C)c2SC(C)C)c1.[Br-]`, the values for the Blood glucose in assay [1] and in assay [2] were 121% and 101%, respectively.
Taken in the same sequence, the figures for `CC(C(=O)c1ccccc1)[n+]1ccn(C)c1.[Br-]` (stereo not drawn) were 61% and 70%.
In the same order, the values of `COc1cccc(C(=O)C[n+]2ccn(C)c2)c1OC.[Br-]` are 88% and 83%.
Consider `COc1cc(OC)cc(C(=O)C[n+]2ccn(C)c2)c1.[Br-]`, for which the Blood glucose amounted to 69% in assay [1] and 83% in assay [2].
For the molecule `Cc1cccc(C(=O)C[n+]2ccn(C)c2)c1.[Br-]`, the results for the Blood glucose in assay [1] and in assay [2] were 73% and 78%, respectively.
In the same order, the values of `Cc1ccc(C(=O)C[n+]2ccccn2)cc1.[Br-]` are 111% and 105%.
In the same order, the values of `COc1cccc(C(=O)Cn2ccnc2)c1` are 121% and 110%.
As to `Cn1cc[n+](CC(=O)c2ccc(O)c(O)c2)c1.[Cl-]`, the Blood glucose is reported as 107% in assay [1] and 108% in assay [2].
Taken in the same sequence, the figures for `Cn1cc[n+](CC(=O)c2ccc(Cl)c(Cl)c2)c1.[Br-]` were 79% and 94%.
Taken in the same sequence, the figures for `COc1ccccc1C(=O)C[n+]1ccn(C)c1.[Br-]` were 97% and 90%.
Taken in the same sequence, the figures for `COc1cccc(C(=O)C[n+]2ccn(C)c2)c1.[Br-]` were 72% and 58%.
For the molecule `Cc1ccc(S(=O)(=O)[O-])cc1.Cn1cc[n+](CC(=O)c2cccc(O)c2)c1`, the values for the Blood glucose in assay [1] and in assay [2] were 87% and 93%, respectively.
In the same order, the values of `CCCOc1cccc(C(=O)C[n+]2ccn(C)c2)c1.[Br-]` are 72% and 63%.
For `Cc1ccc(C(=O)C[n+]2ccn(C)c2)cc1C.[Br-]`, the Blood glucose is 95% in assay [1] and 83% in assay [2].
Taken in the same sequence, the figures for `COc1cccc(C(=O)Cn2ccn(C)c2=S)c1` were 80% and 99%.
As to `COc1cccc(C(=O)C[n+]2ccn(-c3ccccc3)c2)c1.[Br-]`, the values for the Blood glucose in assay [1] and in assay [2] were 91% and 96%, respectively.
Taken in the same sequence, the figures for `COc1cccc(C(=O)CC[n+]2ccn(C)c2)c1.[I-]` were 94% and 91%.
With `Cc1ccc(C(=O)C[n+]2csc3ccccc32)cc1.[Br-]`, the Blood glucose is 108% in assay [1] and 106% in assay [2].
In the same order, the values of `CCOc1ccc(C(=O)C[n+]2ccn(C)c2)cc1.[Br-]` are 104% and 103%.
Turning to `CCc1ccc(C(=O)C[n+]2ccn(C)c2)cc1.[Br-]`, the Blood glucose is recorded as 88% in assay [1] and 77% in assay [2].
In the same order, the values of `COc1ccc(OC)c(C(=O)C[n+]2ccn(C)c2)c1.[Br-]` are 86% and 78%.

Source of the values: ChEMBL document CHEMBL1124352, “Oral hypoglycemic agents. Discovery and structure-activity relationships of phenacylimidazolium halides” (1989).
